Measured values as given in ChEMBL document CHEMBL1153373, “Effect of ring size on conformation and biological activity of cyclic cationic antimicrobial peptides” (J Med Chem, 2009).
In brackets after ≈: the same amount, converted by molar mass. Square brackets hold non-standard residues; d marks the D form. Peptide text beside a SMILES is read from it.

Columns and labels:
[1] = tested on: Enterococcus faecalis; test: Antimicrobial activity against Enterococcus faecalis after 24 hrs by standard microtiter dilution method; format: functional
[2] = tested on: Escherichia coli; test: Antimicrobial activity against Escherichia coli after 24 hrs by standard microtiter dilution method; format: functional
[3] = tested on: Staphylococcus epidermidis; test: Antimicrobial activity against Staphylococcus epidermidis after 24 hrs by standard microtiter dilution method; format: functional
[4] = tested on: Enterobacter cloacae; test: Antimicrobial activity against Enterobacter cloacae after 24 hrs by standard microtiter dilution method; format: functional
[5] = tested on: Candida albicans; test: Antimicrobial activity against Candida albicans after 24 hrs by standard microtiter dilution method; format: functional
In short: (§1)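 Fungal MICs were determined by standard microtitre dilution, taken as the lowest peptide concentration inhibiting growth after 24 h incubation at 37 °C.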

[6] = tested on: Cryptococcus neoformans; test: Antimicrobial activity against Cryptococcus neoformans after 24 hrs by standard microtiter dilution method; format: functional; in short: as §1
[7] = tested on: Streptococcus pneumoniae; test: Antimicrobial activity against Streptococcus pneumoniae after 24 hrs by standard microtiter dilution method; format: functional
[8] = tested on: Acinetobacter calcoaceticus; test: Antimicrobial activity against Acinetobacter calcoaceticus after 24 hrs by standard microtiter dilution method; format: functional
[9] = Therapeutic index, ratio of hemolytic activity in human RBC to MIC for Enterobacter cloacae; conditions: human red blood cells (RBC), read-out: TI
[10] = tested on: Streptococcus pyogenes; test: Antimicrobial activity against Streptococcus pyogenes after 24 hrs by standard microtiter dilution method; format: functional
[11] = tested on: Klebsiella pneumoniae; test: Antimicrobial activity against Klebsiella pneumoniae after 24 hrs by standard microtiter dilution method; format: functional
[12] = tested on: Corynebacterium jeikeium; test: Antimicrobial activity against Corynebacterium jeikeium after 24 hrs by standard microtiter dilution method; format: functional
[13] = tested on: Streptococcus mitis; test: Antimicrobial activity against Streptococcus mitis after 24 hrs by standard microtiter dilution method; format: functional
[14] = tested on: Staphylococcus aureus; test: Antimicrobial activity against Staphylococcus aureus after 24 hrs by standard microtiter dilution method; format: functional
[15] = tested on: Stenotrophomonas maltophilia; test: Antimicrobial activity against Stenotrophomonas maltophilia after 24 hrs by standard microtiter dilution method; format: functional
[16] = Therapeutic index, ratio of hemolytic activity in human RBC to MIC for Candida albicans; conditions: human red blood cells (RBC), read-out: TI
[17] = Therapeutic index, ratio of hemolytic activity in human RBC to MIC for Streptococcus pneumoniae; conditions: human red blood cells (RBC), read-out: TI
[18] = Therapeutic index, ratio of hemolytic activity in human RBC to MIC for Staphylococcus epidermidis; conditions: human red blood cells (RBC), read-out: TI
[19] = Therapeutic index, ratio of hemolytic activity in human RBC to MIC for Acinetobacter calcoaceticus; conditions: human red blood cells (RBC), read-out: TI
[20] = tested on: Pseudomonas aeruginosa; test: Antimicrobial activity against Pseudomonas aeruginosa after 24 hrs by standard microtiter dilution method; format: functional
[21] = tested on: Serratia marcescens; test: Antimicrobial activity against Serratia marcescens after 24 hrs by standard microtiter dilution method; format: functional

Compound	MIC [1] [µg/mL]	MIC [2] [µg/mL]	MIC [4] [µg/mL]	MIC [6] [µg/mL]	MIC [7] [µg/mL]	MIC [8] [µg/mL]	MIC [11] [µg/mL]	MIC [12] [µg/mL]	MIC [13] [µg/mL]	MIC [14] [µg/mL]	MIC [15] [µg/mL]	further results
CC(C)C[C@@H]1NC(=O)[C@H](CCCCN)NC(=O)[C@H](C(C)C)NC(=O)[C@@H]2CCCN2C(=O)[C@@H](Cc2ccc(O)cc2)NC(=O)[C@H](CC(C)C)NC(=O)[C@H](CCCCN)NC(=O)[C@H](C(C)C)NC(=O)[C@H](CCCCN)NC(=O)[C@H](CC(C)C)NC(=O)[C@H](CCCCN)NC(=O)[C@@H]2CCCN2C(=O)[C@@H](Cc2ccc(O)cc2)NC(=O)[C@H](CCCCN)NC(=O)[C@H](C(C)C)NC(=O)[C@H](CCCCN)NC1=O (cyclo(VKLKVK[dY]PKLKVKL[dY]P))	4 (≈ 2.08 µM)	4 (≈ 2.08 µM)	64 (≈ 33.2 µM)	64 (≈ 33.2 µM)	1 (≈ 0.519 µM)	2 (≈ 1.04 µM)						MIC [3]: 2 µg/mL (≈ 1.04 µM); MIC [5]: 64 µg/mL (≈ 33.2 µM)
CC(C)C[C@@H]1NC(=O)[C@H](CCCCN)NC(=O)[C@H](C(C)C)NC(=O)[C@@H]2CCCN2C(=O)[C@@H](Cc2ccc(O)cc2)NC(=O)[C@H](CC(C)C)NC(=O)[C@H](CCCCN)NC(=O)[C@H](C(C)C)NC(=O)[C@H](CCCCN)NC(=O)[C@H](CC(C)C)NC(=O)[C@H](CCCCN)NC(=O)[C@@H]2CCCN2C(=O)[C@@H](Cc2ccc(O)cc2)NC(=O)[C@H](C(C)C)NC(=O)[C@H](CCCCN)NC1=O (cyclo(VKLKV[dY]PKLKVKL[dY]P)) [listing 1 of 2 here]												selectivity ratio [9]: 2
CC(C)C[C@@H]1NC(=O)[C@H](CCCCN)NC(=O)[C@H](C(C)C)NC(=O)[C@@H]2CCCN2C(=O)[C@@H](Cc2ccc(O)cc2)NC(=O)[C@H](CC(C)C)NC(=O)[C@H](CCCCN)NC(=O)[C@H](C(C)C)NC(=O)[C@H](CCCCN)NC(=O)[C@H](CC(C)C)NC(=O)[C@@H]2CCCN2C(=O)[C@@H](Cc2ccc(O)cc2)NC(=O)[C@H](CCCCN)NC1=O (cyclo(VKLK[dY]PLKVKL[dY]P))	4 (≈ 2.55 µM)	16 (≈ 10.2 µM)					8 (≈ 5.09 µM)	2 (≈ 1.27 µM)	0.5 (≈ 0.318 µM)	4 (≈ 2.55 µM)		
CC(C)C[C@@H]1NC(=O)[C@H](CCCCN)NC(=O)[C@H](C(C)C)NC(=O)[C@@H]2CCCN2C(=O)[C@@H](Cc2ccc(O)cc2)NC(=O)[C@H](CC(C)C)NC(=O)[C@H](CCCCN)NC(=O)[C@H](C(C)C)NC(=O)[C@@H]2CCCN2C(=O)[C@@H](Cc2ccc(O)cc2)NC(=O)[C@H](CCCCN)NC1=O (cyclo(VKLK[dY]PVKL[dY]P)) [listing 1 of 2 here]												selectivity ratio [16]: 16; selectivity ratio [17]: 255; selectivity ratio [18]: 128; selectivity ratio [19]: 255

Now from value to molecule, other results behind:

MIC [1] [µg/mL]	MIC [2] [µg/mL]	MIC [4] [µg/mL]	MIC [6] [µg/mL]	MIC [7] [µg/mL]	MIC [8] [µg/mL]	MIC [11] [µg/mL]	MIC [12] [µg/mL]	MIC [13] [µg/mL]	MIC [14] [µg/mL]	MIC [15] [µg/mL]	Compound	further results
2 (≈ 1.11 µM)			1 (≈ 0.556 µM)	0.5 (≈ 0.278 µM)	2 (≈ 1.11 µM)	8 (≈ 4.45 µM)	2 (≈ 1.11 µM)	0.5 (≈ 0.278 µM)	2 (≈ 1.11 µM)	4 (≈ 2.22 µM)	CC(C)C[C@@H]1NC(=O)[C@H](CCCCN)NC(=O)[C@H](C(C)C)NC(=O)[C@@H]2CCCN2C(=O)[C@@H](Cc2ccc(O)cc2)NC(=O)[C@H](CC(C)C)NC(=O)[C@H](CCCCN)NC(=O)[C@H](C(C)C)NC(=O)[C@H](CCCCN)NC(=O)[C@H](CC(C)C)NC(=O)[C@H](CCCCN)NC(=O)[C@@H]2CCCN2C(=O)[C@@H](Cc2ccc(O)cc2)NC(=O)[C@H](C(C)C)NC(=O)[C@H](CCCCN)NC1=O (cyclo(VKLKV[dY]PKLKVKL[dY]P)) [listing 2 of 2 here]	MIC [10]: 0.5 µg/mL (≈ 0.278 µM)
32 (≈ 24.1 µM)	64 (≈ 48.1 µM)	256 (≈ 193 µM)	32 (≈ 24.1 µM)	8 (≈ 6.02 µM)	8 (≈ 6.02 µM)	64 (≈ 48.1 µM)	2 (≈ 1.5 µM)		64 (≈ 48.1 µM)	64 (≈ 48.1 µM)	CC(C)C[C@@H]1NC(=O)[C@H](CCCCN)NC(=O)[C@H](C(C)C)NC(=O)[C@@H]2CCCN2C(=O)[C@@H](Cc2ccc(O)cc2)NC(=O)[C@H](CC(C)C)NC(=O)[C@H](CCCCN)NC(=O)[C@H](C(C)C)NC(=O)[C@@H]2CCCN2C(=O)[C@@H](Cc2ccc(O)cc2)NC(=O)[C@H](CCCCN)NC1=O (cyclo(VKLK[dY]PVKL[dY]P)) [listing 2 of 2 here]	MIC [20]: 256 µg/mL (≈ 193 µM)
4 (≈ 2.22 µM)	16 (≈ 8.9 µM)	256 (≈ 142 µM)				8 (≈ 4.45 µM)	1 (≈ 0.556 µM)	4 (≈ 2.22 µM)	32 (≈ 17.8 µM)	8 (≈ 4.45 µM)	CC(C)C[C@@H]1NC(=O)[C@H](CCCCN)NC(=O)[C@@H]2CCCN2C(=O)[C@@H](Cc2ccc(O)cc2)NC(=O)[C@H](CCCCN)NC(=O)[C@H](C(C)C)NC(=O)[C@H](CC(C)C)NC(=O)[C@H](CCCCN)NC(=O)[C@H](C(C)C)NC(=O)[C@@H]2CCCN2C(=O)[C@@H](Cc2ccc(O)cc2)NC(=O)[C@H](CC(C)C)NC(=O)[C@H](CCCCN)NC(=O)[C@H](C(C)C)NC(=O)[C@H](CCCCN)NC1=O (cyclo(VKLVK[dY]PKLKVKL[dY]P))	MIC [3]: 16 µg/mL (≈ 8.9 µM); MIC [21]: 256 µg/mL (≈ 142 µM)
